According to PMC2229441 (The Journal of General Physiology, 1998):
Like-named read-outs stand apart in the source and are kept apart here.

Assays:
patch-clamped mast cells = type: cell-based, rat
How it was run: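 Peritoneal mast cells from male Wistar rats (300–350 g), Percoll-purified, held in DMEM/F-12 with 2 mM glutamine at 37°C, 5% CO2. Test peptide is delivered through the patch pipette (IS 2 with 100 μM FURA-2 and EGTA buffering). Degranulation is tracked as membrane capacitance rise after patch rupture; delay is taken at 10% capacitance increase. [Ca2+]i is read from 340/380 nm ratios. Mean ± SEM (cells).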

PtX-treated mast cells = settings: non–membrane-penetrating dyes; ref Wiesner et al., manuscript in preparation; cited from earlier work

Nc1nc2c(ncn2[C@@H]2O[C@H](COP(=O)(O)OP(O)(O)=S)[C@@H](O)[C@H]2O)c(=O)[nH]1 [GDPβS]
cells in which SP-induced exocytosis was inhibited (patch-clamped mast cells; 1 mM GDPβS applied together with 5 μM SP through the patch pipette): four of five

carboxyfluorescein
translocation into PtX-treated mast cells (PtX-treated mast cells): not translocated

Nc1nc2c(ncn2[C@@H]2O[C@H](COP(=O)(O)OP(=O)(O)OP(O)(O)=S)[C@@H](O)[C@H]2O)c(=O)[nH]1 [GTPγS]
degranulation rate (patch-clamped mast cells; 2.5–5 μM, n = 25, mean ± SEM): 0.05 ± 0.005 pF/s | degranulation rate (patch-clamped mast cells; 10–25 μM, n = 16, mean ± SEM): 0.15 ± 0.03 pF/s | shortest time delay, extrapolated to high concentrations (patch-clamped mast cells; extrapolation of curves of Fig. 7): about 20 s | cells in which degranulation occurred (patch-clamped mast cells; intracellular application at similar concentrations as SP, IS 1): 41 of 45 | membrane capacitance increase in degranulating cells (patch-clamped mast cells; intracellular application, IS 1, mean ± SEM (SP n = 31)): 2.7 ± 0.1 fold
